Test results: ChEMBL document CHEMBL1154014, “Discovery of a novel class of 2-mercaptohexanoic acid derivatives as highly active PPARalpha agonists” (Bioorg Med Chem Lett, 2009)
Calls of active or inactive are those of the source. No cut-off for these calls is given here.

Tests used:
COS-7 = assay: Selectivity ratio of EC50 for human PPARgamma to EC50 for human PPARalpha expressed in african green monkey COS7 cells; format: cell-based
[1] = biological target: T1, Peroxisome proliferator-activated receptor delta (Homo sapiens) (UniProt Q03181); assay: Agonist activity at human PPARbeta expressed in african green monkey COS7 cells at 10 uM by Gal4 transactivation assay; format: functional, cell-based; settings: COS-7
T1 sequence (whole entry): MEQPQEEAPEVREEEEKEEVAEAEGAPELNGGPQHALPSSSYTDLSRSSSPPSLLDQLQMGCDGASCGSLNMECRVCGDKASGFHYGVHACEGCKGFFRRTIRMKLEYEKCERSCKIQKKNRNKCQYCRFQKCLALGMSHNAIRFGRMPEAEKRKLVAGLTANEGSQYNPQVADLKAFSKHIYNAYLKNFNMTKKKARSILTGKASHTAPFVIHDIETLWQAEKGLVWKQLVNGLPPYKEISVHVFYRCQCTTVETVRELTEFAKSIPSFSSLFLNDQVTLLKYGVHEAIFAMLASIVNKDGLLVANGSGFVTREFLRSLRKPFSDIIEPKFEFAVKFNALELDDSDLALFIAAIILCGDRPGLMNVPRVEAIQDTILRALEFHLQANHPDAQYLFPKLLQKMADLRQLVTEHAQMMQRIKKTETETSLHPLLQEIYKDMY

[2] = biological target: T2, Peroxisome proliferator-activated receptor gamma (Homo sapiens) (UniProt P37231); assay: Agonist activity at human PPARgamma expressed in african green monkey COS7 cells at 1 uM by Gal4 transactivation assay relative to pioglitazone; format: functional, cell-based; settings: COS-7
T2 sequence (whole entry): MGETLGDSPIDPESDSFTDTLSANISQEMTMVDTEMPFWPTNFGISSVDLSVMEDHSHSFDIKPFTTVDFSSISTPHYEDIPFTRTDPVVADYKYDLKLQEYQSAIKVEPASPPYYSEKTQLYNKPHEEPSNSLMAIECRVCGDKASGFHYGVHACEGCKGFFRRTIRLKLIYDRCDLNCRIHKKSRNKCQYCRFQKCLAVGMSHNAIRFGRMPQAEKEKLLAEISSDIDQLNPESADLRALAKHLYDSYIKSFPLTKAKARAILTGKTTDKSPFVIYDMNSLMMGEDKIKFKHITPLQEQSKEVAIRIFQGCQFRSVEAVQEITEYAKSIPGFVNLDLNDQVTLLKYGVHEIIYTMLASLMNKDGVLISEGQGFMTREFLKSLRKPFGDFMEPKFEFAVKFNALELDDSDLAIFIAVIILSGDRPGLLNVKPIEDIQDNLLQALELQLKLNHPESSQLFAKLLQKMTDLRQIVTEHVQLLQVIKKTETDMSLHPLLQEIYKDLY

[3] = biological target: T3, Peroxisome proliferator-activated receptor gamma (Homo sapiens, UniProt P37231); assay: Agonist activity at human PPARgamma expressed in african green monkey COS7 cells by Gal4 transactivation assay; format: functional, cell-based, COS-7
T3 sequence (P37231 whole entry): T2 sequence (whole entry)
Outline: (§1)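 COS7 cells were grown in DMEM with FCS, sodium pyruvate and penicillin/streptomycin at 37 °C, 5% CO2, and seeded at 30,000 cells/well the day before transfection. They were lipofected with pFR-Luc, pRL-SV40 and the Gal4-hPPAR-LBD plasmid of each subtype. After 5 h, cells received serum-free DMEM with 0.1% DMSO plus compound, incubated overnight, then Dual-Glo luciferase read-out. Triplicate wells, ≥3 independent experiments; EC50 from mean values.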

[4] = biological target: T4, Peroxisome proliferator-activated receptor alpha (Homo sapiens, UniProt Q07869); assay: Agonist activity at human PPARalpha expressed in african green monkey COS7 cells by Gal4 transactivation assay; format: functional, cell-based, COS-7; outline: as §1
T4 sequence (Q07869 whole entry): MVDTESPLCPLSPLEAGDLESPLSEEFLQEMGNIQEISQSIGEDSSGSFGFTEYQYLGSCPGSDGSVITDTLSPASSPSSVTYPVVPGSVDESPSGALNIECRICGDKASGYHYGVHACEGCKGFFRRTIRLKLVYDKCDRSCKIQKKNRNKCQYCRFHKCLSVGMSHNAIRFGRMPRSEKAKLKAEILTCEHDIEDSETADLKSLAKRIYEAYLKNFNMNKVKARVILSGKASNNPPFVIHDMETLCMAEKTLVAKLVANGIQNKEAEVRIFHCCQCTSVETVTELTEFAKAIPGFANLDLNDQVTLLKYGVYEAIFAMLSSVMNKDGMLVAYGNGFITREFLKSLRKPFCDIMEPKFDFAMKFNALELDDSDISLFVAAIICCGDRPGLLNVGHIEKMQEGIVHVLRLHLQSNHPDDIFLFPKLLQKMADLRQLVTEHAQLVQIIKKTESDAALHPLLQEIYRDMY

[5] = biological target: T5, Peroxisome proliferator-activated receptor alpha (Homo sapiens) (UniProt Q07869); assay: Agonist activity at human PPARalpha expressed in african green monkey COS7 cells at 1 uM by Gal4 transactivation assay relative to GW-7647; format: functional, cell-based; settings: COS-7
T5 sequence (whole entry): T4 sequence (Q07869 whole entry)

[6] = biological target: T1, Peroxisome proliferator-activated receptor delta (Homo sapiens); assay: Agonist activity at human PPARbeta expressed in african green monkey COS7 cells at 10 uM by Gal4 transactivation assay relative to L165041; format: functional, cell-based; settings: COS-7
[7] = biological target: T2, Peroxisome proliferator-activated receptor gamma (Homo sapiens); assay: Agonist activity at human PPARgamma expressed in african green monkey COS7 cells at 10 uM by Gal4 transactivation assay; format: functional, cell-based; settings: COS-7
[8] = biological target: T5, Peroxisome proliferator-activated receptor alpha (Homo sapiens); assay: Agonist activity at human PPARalpha expressed in african green monkey COS7 cells at 10 uM by Gal4 transactivation assay; format: functional, cell-based; settings: COS-7
[9] = biological target: T1, Peroxisome proliferator-activated receptor delta (Homo sapiens); assay: Agonist activity at human PPARbeta expressed in african green monkey COS7 cells at 1 uM by Gal4 transactivation assay relative to L165041; format: functional, cell-based; settings: COS-7
[10] = biological target: T6, Peroxisome proliferator-activated receptor delta (Homo sapiens, UniProt Q03181); assay: Agonist activity at human PPARbeta expressed in african green monkey COS7 cells by Gal4 transactivation assay; format: functional, cell-based, COS-7; outline: as §1
T6 sequence (Q03181 whole entry): T1 sequence (whole entry)

Row | Structure (SMILES) | Ratio EC50 (COS-7) | Activity [1] | Activity [2] [%] | EC50 [3] [nM] | EC50 [4] [nM] | Activity [5] [%] | Activity [6] [%] | Activity [7] | Activity [8] | Activity [9] [%] | EC50 [10] [nM]
1 | CCCCC(Sc1ccc(OCCCOc2ccccc2)cc1)C(=O)O (centres undefined) | 9 | inactive | 83 | 2600 | 290 | 76 | – | – | – | – | –
2 | CCCCC(Sc1ccc(OCCCOc2ccc(C)cc2)cc1)C(=O)O (centres undefined) | – | – | 87 | 930 | 85 | 91 | 31 | – | – | – | –
3 | CCCCC(Sc1ccc(OCCCOc2cccc3c2CCCC3)cc1)C(=O)O (centres undefined) | – | inactive | 107 | 8100 | 190 | 101 | – | – | – | – | –
4 | CCCCC(Sc1ccc(OCCCOc2ccc(C)c(C)c2)cc1)C(=O)O (centres undefined) | – | inactive | 61 | 3500 | 21 | 72 | – | – | – | – | –
5 | CCCC/C(=C\c1ccc(OCCCOc2cccc(C)c2C)cc1)C(=O)O | – | inactive | – | – | – | – | – | inactive | inactive | – | –
6 | CCCCC(Sc1ccc(OCCCOc2ccccc2C(C)C)cc1)C(=O)O (centres undefined) | – | inactive | 92 | 4100 | 2000 | 89 | – | – | – | – | –
7 | CCCCC(Sc1ccc(OCCCOc2cccc(OC)c2)cc1)C(=O)O (centres undefined) | – | inactive | 85 | 1200 | 49 | 85 | – | – | – | – | –
8 | CCCCC(Sc1ccc(OCCCOc2ccccc2OC)cc1)C(=O)O (centres undefined) | – | inactive | 85 | 1600 | 550 | 92 | – | – | – | – | –
9 | CCCCC(Sc1ccc(OCCCOc2cccc(C)c2)cc1)C(=O)O (centres undefined) | – | inactive | 96 | 3000 | 90 | 80 | – | – | – | – | –
10 | CCCCC(Sc1ccc(OCCCOc2cccc(C(C)C)c2)cc1)C(=O)O (centres undefined) | – | inactive | 91 | 5300 | 150 | 98 | – | – | – | – | –
11 | CCCCC(Sc1ccc(OCCCOc2ccc3ncccc3c2)cc1)C(=O)O (centres undefined) | 6 | inactive | 49 | 1300 | 220 | 95 | – | – | – | – | –
12 | CCCCC(Sc1ccc(OCCCOc2cccc(C(F)(F)F)c2)cc1)C(=O)O (centres undefined) | – | inactive | 68 | 4600 | 25 | 75 | – | – | – | – | –
13 | CCCCC(Sc1ccc(OCCCOc2ccccc2C)cc1)C(=O)O (centres undefined) | – | inactive | 114 | 2300 | 250 | 64 | – | – | – | – | –
14 | CCCCC(Sc1ccc(OCCCOc2cccc(C)c2C)cc1)C(=O)O (centres undefined) | 54 | inactive | 82 | 3000 | 56 | 113 | – | – | – | – | –
15 | CCCC[C@H](Sc1ccc(OCCCOc2cccc(C)c2C)cc1)C(=O)O | – | inactive | 77 | 9900 | 1700 | 94 | – | – | – | – | –
16 | CCCCC(Sc1ccc(OCCCOc2ccc(Cl)c(C(F)(F)F)c2)cc1)C(=O)O (centres undefined) | – | inactive | 96 | 7800 | 390 | 65 | – | – | – | – | –
17 | CCCC[C@@H](Sc1ccc(OCCCOc2cccc(C)c2C)cc1)C(=O)O | – | inactive | 125 | 3900 | 11 | 115 | – | – | – | – | –
18 | CCCCC(Sc1ccc(OCCCOc2ccc(-c3ccccc3)cc2)cc1)C(=O)O (centres undefined) | 5 | inactive | 108 | 540 | 110 | 125 | – | – | – | – | –
19 | Cc1cccc(OCCCOc2ccc(CCC(=O)O)cc2)c1C | – | – | 54 | 15700 | 13800 | 63 | – | – | – | 72 | 11200
20 | CCCCC(Cc1ccc(OCCCOc2cccc(C)c2C)cc1)C(=O)O (centres undefined) | – | inactive | 120 | 4200 | 1500 | 73 | – | – | – | – | –
21 | Cc1cccc(OCCCOc2ccc(SCC(=O)O)cc2)c1C | – | – | 77 | 3800 | 600 | 81 | – | – | – | 52 | 1400
